The subject of data set [1] is Penicillium digitatum. Kind of data set: Fungicidal activity against Penicillium digitatum infected Valenica oranges assessed as fruit weight loss at 400 mg/L treated for 1 min at 40 degC postharvest at 20 hr after fungal conidial inoculation measured after 7 days of storage at 17 degC in presence of 0.5% SBC (water Rvb = 4.07%). In kind it is functional.
In data set [2] the test system is Fruit. As to the kind of experiment: Drug residues in Citrus sinensis cvs. Valencia late (Valencia oranges) at 400 mg/L treated for 1 min at 40 degC postharvest measured after 20 days of storage at 17 degC in presence of 2% SBC by GC analysis. The data set is classed as ADME. The procedure, abridged: (§1)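 'Valencia' oranges were dipped 1 min in TBZ at 600 mg/L (20 °C, ±0.5, 1 or 2% wt/vol SBC), 400 mg/L (40 °C, ±SBC) or 200 mg/L (50 °C, alone), then air-dried. They were sampled at 0, 10 and 20 days at 17 °C. Peel of five fruit was frozen, and 5 g of homogenate was extracted with ethyl acetate/hexane (1/1) plus NaCl. The extract was dried under N2, taken up in acetone and analysed by GC. Results are mg/kg on a whole-fruit basis.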

The subject of data set [3] is Penicillium digitatum. As to the kind of experiment: Fungicidal activity against TBZ-resistant Penicillium digitatum infected Nova mandarins assessed as postharvest green mold incidence at 400 mg/L treated for 1 min at 40 degC at 20 hr after fungal conidial inoculation measured after 5 days of storage at 20 degC (water Rvb = 96.7%). In kind it is functional.
The test system of data set [4] is Penicillium digitatum. Kind of data set: Fungicidal activity against TBZ-resistant Penicillium digitatum infected Valencia oranges assessed as postharvest green mold incidence at 600 mg/L treated for 1 min at 20 degC at 20 hr after fungal conidial inoculation measured after 7 days of storage at 20 degC in presence of 2% SBC (water Rvb = 40.0%). In kind it is functional.

In data set [5] the test system is Cuticular wax. As to the kind of experiment: Drug residues in Citrus sinensis cvs. Salustiana (Salustiana oranges) cuticular wax at 600 mg/L treated for 3 min at 50 degC postharvest measured after overnight incubation at 17 degC by GC analysis. In kind it is ADME. Particulars: 0.05 h. The method, boiled down:
(§2)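 'Salustiana' oranges were washed with water and air-dried. They were dipped 1 or 3 min in TBZ 600 mg/L at 20 or 50 °C, or 1 min in TBZ 600 mg/L plus 2% SBC at 20 °C, then dried overnight at 17 °C in the dark. Surface residue was taken by water extraction and wax residue by chloroform extraction. Inner residue was measured in fruit after both extractions. Extracts were dried under N2, taken up in acetone and analysed by GC. Values are mg/kg on a whole-fruit basis.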

In data set [6] the test system is Fruit surface. Kind of data set: Drug residues on Citrus sinensis cvs. Salustiana (Salustiana oranges) fruit surface at 600 mg/L treated for 1 min at 20 degC postharvest measured after overnight incubation at 17 degC by GC analysis. In kind it is ADME. The procedure, abridged: as §2
In data set [7] the test system is Fruit. As to the kind of experiment: Total drug residues in Citrus sinensis cvs. Salustiana (Salustiana oranges) fruit at 600 mg/L treated for 1 min at 50 degC postharvest measured after overnight incubation at 17 degC by GC analysis. The data set is classed as ADME. The method, boiled down: (§3)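 'Salustiana' oranges were water-washed, dried, dipped, then dried overnight at 17 °C in the dark. Unextracted fruit were used for total residues. Peel from five oranges was frozen at -18 °C. 5 g homogenized peel was extracted with 10 mL ethyl acetate/hexane (1/1) plus 2 g NaCl, shaken 30 min, then 1 mL of organic layer was dried under N2, redissolved in acetone, and run by GC without cleanup. Results are on a whole-fruit basis.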

Data set [8] concerns Penicillium digitatum. As to the kind of experiment: Fungicidal activity against TBZ-resistant Penicillium digitatum infected Valencia oranges assessed as postharvest green mold incidence at 600 mg/L treated for 1 min at 20 degC at 20 hr after fungal conidial inoculation measured after 7 days of storage at 20 degC (water Rvb = 96.7%). The data set is classed as functional.

The subject of data set [9] is Fruit surface. As to the kind of experiment: Drug residues on Citrus sinensis cvs. Salustiana (Salustiana oranges) fruit surface at 600 mg/L treated for 1 min at 20 degC postharvest measured after overnight incubation at 17 degC in presence of 2% SBC by GC analysis. The data set is classed as ADME. The procedure, abridged:
as §2

The test system of data set [10] is Penicillium digitatum. Kind of data set: Fungicidal activity against TBZ-resistant Penicillium digitatum infected Valencia oranges assessed as postharvest green mold incidence at 600 mg/L treated for 1 min at 20 degC at 20 hr after fungal conidial inoculation measured after 7 days of storage at 20 degC in presence of 0.5% SBC (water Rvb = 85.8%). The data set is classed as functional.

The test system of data set [11] is Fruit. Kind of data set: Total drug residues in Citrus sinensis cvs. Salustiana (Salustiana oranges) fruit at 600 mg/L treated for 3 min at 50 degC postharvest measured after overnight incubation at 17 degC by GC analysis. In kind it is ADME. The following applies: 0.05 h. The method, boiled down:
as §3

Data set [12] has as its system Penicillium digitatum. As to the kind of experiment: Fungicidal activity against TBZ-sensitive Penicillium digitatum infected Valencia oranges assessed as postharvest green mold incidence at 600 mg/L treated for 1 min at 20 degC at 20 hr after fungal conidial inoculation measured after 7 days of storage at 20 degC in presence of 2% SBC (water Rvb = 20.8%). The data set is classed as functional. The procedure, abridged:
(§4)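 Fruit were surface-disinfected in 1 g/L hypochlorite for 30 s, rinsed, dried, then wounded twice equatorially (2 mm × 2 mm rod). Inoculation was a 1 min dip in P. digitatum conidia, 1 × 10^5 conidia/mL final. Fruit were held 20 h at 20 °C and 90% RH, dipped 1 min (SBC wt/vol), and air-dried. Storage was 20 °C, 90% RH. Decay incidence (% fruit with lesions) was scored at 5 d for mandarins and 7 d for oranges. Three replicates of 40 fruit were used; arcsin-transformed data were compared by LSD, p ≤ 0.05.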

In data set [13] the test system is Fruit. As to the kind of experiment: Drug residues in Citrus sinensis cvs. Valencia late (Valencia oranges) at 600 mg/L treated for 1 min at 20 degC postharvest measured immediately post-drug treatment in presence of 1% SBC by GC analysis. In kind it is ADME. The procedure, abridged:
as §1

Data set [14] deals with Penicillium digitatum. Kind of data set: Fungicidal activity against TBZ-sensitive Penicillium digitatum infected Valencia oranges assessed as postharvest green mold incidence at 400 mg/L treated for 1 min at 40 degC at 20 hr after fungal conidial inoculation measured after 7 days of storage at 20 degC (water Rvb = 66.7%). The data set is classed as functional.
For data set [15], the system named is Penicillium digitatum. Kind of data set: Fungicidal activity against Penicillium digitatum infected Valenica oranges assessed as fruit weight loss at 400 mg/L treated for 1 min at 40 degC postharvest at 20 hr after fungal conidial inoculation measured after 14 days of storage at 17 degC in presence of 1% SBC (water Rvb = 8.68%). The data set is classed as functional.

The subject of data set [16] is Fruit. Kind of data set: Drug residues in Citrus sinensis cvs. Valencia late (Valencia oranges) at 600 mg/L treated for 1 min at 20 degC postharvest measured after 20 days of storage at 17 degC in presence of 1% SBC by GC analysis. In kind it is ADME. The method, boiled down:
as §1

Data set [17] concerns Penicillium digitatum. As to the kind of experiment: Fungicidal activity against TBZ-resistant Penicillium digitatum infected Nova mandarins assessed as postharvest green mold incidence at 200 mg/L treated for 1 min at 50 degC at 20 hr after fungal conidial inoculation measured after 5 days of storage at 20 degC (water Rvb = 95.0%). In kind it is functional.
Data set [18] has as its system Penicillium digitatum. Kind of data set: Fungicidal activity against TBZ-sensitive Penicillium digitatum infected Valencia oranges assessed as postharvest green mold incidence at 400 mg/L treated for 1 min at 40 degC at 20 hr after fungal conidial inoculation measured after 7 days of storage at 20 degC in presence of 1% SBC (water Rvb = 29.2%). The data set is classed as functional. The procedure, abridged:
as §4

Data set [19] relates to Cuticular wax. As to the kind of experiment: Drug residues in Citrus sinensis cvs. Salustiana (Salustiana oranges) cuticular wax at 600 mg/L treated for 1 min at 20 degC postharvest measured after overnight incubation at 17 degC in presence of 2% SBC by GC analysis. The data set is classed as ADME. The procedure, abridged:
as §2

Regarding `c1ccc2[nH]c(-c3cscn3)nc2c1` [THIABENDAZOLE], the Activity with Penicillium digitatum [1] came out at 4.23%; with Penicillium digitatum [3], 88.3%; in the data set on Penicillium digitatum [4], 21.7%; with Penicillium digitatum [8], 78.3%; in the data set on Penicillium digitatum [10], 38.3%; in the data set on Penicillium digitatum [12], 2.5%. Further, the Activity in the data set with Penicillium digitatum [14] was 14.2%; in the data set on Penicillium digitatum [15], 8.11%; in the data set with Penicillium digitatum [17] it was 65%; in the data set on Penicillium digitatum [18], 5%. The Drug uptake in the data set with Fruit [2] was 0.58 mg/kg; in the data set with Cuticular wax [5], 0.48 mg/kg; with Fruit surface [6], 0.68 mg/kg; in the data set on Fruit [7], 1.12 mg/kg; in the data set with Fruit surface [9], 0.53 mg/kg; with Fruit [11] it was 1.6 mg/kg. For the same compound, the figures for the Drug uptake in the data set with Fruit [13], with Fruit [16] and in the data set on Cuticular wax [19] were 1.31 mg/kg, 1.4 mg/kg and 0.46 mg/kg, respectively.

These data come from ChEMBL document CHEMBL3045217, “Factors affecting the synergy of thiabendazole, sodium bicarbonate, and heat to control postharvest green mold of citrus fruit” (J Agric Food Chem, 2008).
